7 compounds from PMC4437580 (Bioorganic & medicinal chemistry letters, 2014) can be followed below.

The subject of data set [1] is MDA-MB-231 cells. The data set can be described thus: Cell viability, trypan blue exclusion. The format is cell-based. To be noted: drug 24 μM, 24-hour treatment. The gist of the method:
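MDA-MB-231 cells grown to 80% confluence, harvested, seeded at 1.5 × 10^5 cells/mL and left overnight. Medium replaced with FBS-free medium containing test compound at 24 μM. FBS added after 1 h, then a further 24 h exposure. Cell density counted by trypan blue exclusion. Viability (%) = treated density / DMSO-only control density × 100.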

Data set [2] concerns the target untagged Asf1 (Homo sapiens, UniProt Q9Y294). The data set can be described thus: ALPHA binding studies with Asf1. The settings on record: two different versions of ALPHA; data not shown.
The target in data set [3] is Asf1-H3/H4 (Homo sapiens, UniProt Q9Y294). The data set can be described thus: Asf1-H3/H4 binding inhibition.
Asf1-H3/H4, sequence (Q9Y294 1-155): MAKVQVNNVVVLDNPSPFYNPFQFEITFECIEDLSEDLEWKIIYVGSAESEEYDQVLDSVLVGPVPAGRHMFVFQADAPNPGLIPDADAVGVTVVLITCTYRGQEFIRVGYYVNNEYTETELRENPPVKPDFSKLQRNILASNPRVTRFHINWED

untagged Asf1, sequence (Q9Y294 1-155): as above

For the compound `COc1ccc(-c2cc([C@@H](O)[C@@H]3CCCCN3)c3ccccc3n2)cc1.Cl` [Compound 1], the “Cell viability (cytotoxicity), in words” value in data set [1] is given as “potently inhibit cell viability”. In data set [2], the “Binding to untagged Asf1, in words” value is given as “not to bind”.

Regarding `COc1cc(/C=N/NC(=O)c2ccc(NC(C)=O)cc2)cc(Br)c1O` [Compound 18], the “Asf1-H3/H4 binding potency/activity, in words” value in data set [3] is “significant loss of potency”.

In the case of `COc1cc(/C=N/NC(=O)C2CCNCC2)cc(Br)c1O` [Compound 25], the “Asf1-H3/H4 binding potency/activity, in words” value in data set [3] is “ineffective”.

As to `COc1cc(/C=N/NC(=O)C2CCOCC2)cc(Br)c1O` [Compound 26], the “Asf1-H3/H4 binding potency/activity, in words” value in data set [3] was “ineffective”.

In the case of `COc1cc(/C=N/NC(=O)c2ccc(NC(=O)c3ccccc3)c(COCCN(C)C)c2)cc(Br)c1O` [Compound 33], the “Asf1-H3/H4 binding potency/activity, in words” value in data set [3] is reported as “did not improve potency”.

For the compound `O=C(N/N=C/c1cc(Br)ccc1O)c1ccncc1` [Compound 47], the “Asf1-H3/H4 binding potency/activity, in words” value in data set [3] is given as “significant boost in potency”. Besides, in data set [3] (upon further analysis), the “Assay interference (metal scavenging)” value was “false positive results”.

For `COc1cc(/C=N/N(C)C(=O)c2ccc(NC(=O)c3ccccc3)cc2)cc(Br)c1O` [Compound 52], in data set [3], the “Asf1-H3/H4 binding potency/activity, in words” value was “tolerated”.
